Measurements as given in ChEMBL document CHEMBL5712920, “The histone methyltransferase inhibitor A-366 enhances hemoglobin expression in erythroleukemia cells upon co-exposure with chemical inducers in culture” (J Biol Res (Thessalon), 2021).

Columns and labels:
FLC clone 745 = experiment: Cytotoxicity against mouse FLC clone 745 cells assessed as reduction in cell viability at IC50 concentration measured up to 96 hrs by Neubauer chamber based microscopic analysis; assay type: toxicity; conditions: flc clone 745, 96 h
In short: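 MEL-745 cells treated continuously with compound at its previously determined 48 h IC50, without inducer, for up to 96 h. Total cell number counted daily in a Neubauer chamber. Final DMSO ≤0.2% v/v.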

[1] = Cytotoxicity against HMBA-stiumulated mouse FLC clone 745 cells assessed as cell viability measured after 48 hrs by Neubauer chamber based microscopic analysis (reference value: 50.563%); assay type: toxicity; conditions: HMBA-stimulated FLC clone 745 cells, read-out: Activity
[2] = Cytotoxicity against mouse FLC clone 745 cells assessed as reduction in cell viability measured after 48 hrs by Neubauer chamber based microscopic analysis; assay type: toxicity
[3] = Inhibition of G9a/GLP in HMBA-stiumulated mouse FLC clone 745 cells assessed as increase in erythroid differentiation at IC50 concentration measured after 72 hrs by benzidine-H2O2 based assay (reference value: 69.6%); conditions: condition erythroleukemia
[4] = Inhibition of G9a/GLP in HMBA-stiumulated mouse FLC clone 745 cells assessed as increase in erythroid differentiation at IC50 concentration measured after 96 hrs by benzidine-H2O2 based assay (reference value: 79.45%); conditions: condition erythroleukemia
[5] = molecular target: N-lysine methyltransferase SMYD2 (Mus musculus) (UniProt Q8R5A0); experiment: Inhibition of SMYD2 in HMBA-stiumulated mouse FLC clone 745 cells assessed as increase in erythroid differentiation at IC50 concentration measured after 72 hrs by benzidine-H2O2 based assay (reference value: 69.6%); assay type: cell-based
[6] = molecular target: N-lysine methyltransferase SMYD2 (Mus musculus) (UniProt Q8R5A0); experiment: Inhibition of SMYD2 in HMBA-stiumulated mouse FLC clone 745 cells assessed as increase in erythroid differentiation at IC50 concentration measured after 96 hrs by benzidine-H2O2 based assay (reference value: 79.45%); assay type: cell-based
[7] = molecular target: Histone-lysine N-methyltransferase KMT5B (Mus musculus) (UniProt Q3U8K7); experiment: Inhibition of SUV420H1 in HMBA-stiumulated mouse FLC clone 745 cells assessed as increase in erythroid differentiation at IC50 concentration measured after 72 hrs by benzidine-H2O2 based assay (reference value: 69.6%); assay type: cell-based
[8] = molecular target: Histone-lysine N-methyltransferase KMT5B (Mus musculus) (UniProt Q3U8K7); experiment: Inhibition of SUV420H1 in HMBA-stiumulated mouse FLC clone 745 cells assessed as increase in erythroid differentiation at IC50 concentration measured after 96 hrs by benzidine-H2O2 based assay (reference value: 79.45%); assay type: cell-based
[9] = molecular target: Protein arginine N-methyltransferase 3 (Mus musculus) (UniProt Q922H1); experiment: Inhibition of PRMT3 in HMBA-stiumulated mouse FLC clone 745 cells assessed as increase in erythroid differentiation at IC50 concentration measured after 72 hrs by benzidine-H2O2 based assay (reference value: 69.6%); assay type: cell-based
[10] = molecular target: Protein arginine N-methyltransferase 3 (Mus musculus) (UniProt Q922H1); experiment: Inhibition of PRMT3 in HMBA-stiumulated mouse FLC clone 745 cells assessed as increase in erythroid differentiation at IC50 concentration measured after 96 hrs by benzidine-H2O2 based assay (reference value: 79.45%); assay type: cell-based
[11] = molecular target: Histone-lysine N-methyltransferase EZH2 (Mus musculus) (UniProt Q61188); experiment: Inhibition of EZH2 in HMBA-stiumulated mouse FLC clone 745 cells assessed as increase in erythroid differentiation at IC50 concentration measured after 72 hrs by benzidine-H2O2 based assay (reference value: 69.6%); assay type: cell-based
[12] = molecular target: Histone-lysine N-methyltransferase EZH2 (Mus musculus) (UniProt Q61188); experiment: Inhibition of EZH2 in HMBA-stiumulated mouse FLC clone 745 cells assessed as increase in erythroid differentiation at IC50 concentration measured after 96 hrs by benzidine-H2O2 based assay (reference value: 79.45%); assay type: cell-based
[13] = molecular target: Histone-lysine N-methyltransferase, H3 lysine-79 specific (Mus musculus) (UniProt F7CVL0); experiment: Inhibition of DOT1L in HMBA-stiumulated mouse FLC clone 745 cells assessed as increase in erythroid differentiation at IC50 concentration measured after 72 hrs by benzidine-H2O2 based assay (reference value: 69.6%); assay type: cell-based
[14] = molecular target: Histone-lysine N-methyltransferase, H3 lysine-79 specific (Mus musculus) (UniProt F7CVL0); experiment: Inhibition of DOT1L in HMBA-stiumulated mouse FLC clone 745 cells assessed as increase in erythroid differentiation at IC50 concentration measured after 96 hrs by benzidine-H2O2 based assay (reference value: 79.45%); assay type: cell-based

N-lysine methyltransferase SMYD2 (Mus musculus), sequence (Q8R5A0 whole entry): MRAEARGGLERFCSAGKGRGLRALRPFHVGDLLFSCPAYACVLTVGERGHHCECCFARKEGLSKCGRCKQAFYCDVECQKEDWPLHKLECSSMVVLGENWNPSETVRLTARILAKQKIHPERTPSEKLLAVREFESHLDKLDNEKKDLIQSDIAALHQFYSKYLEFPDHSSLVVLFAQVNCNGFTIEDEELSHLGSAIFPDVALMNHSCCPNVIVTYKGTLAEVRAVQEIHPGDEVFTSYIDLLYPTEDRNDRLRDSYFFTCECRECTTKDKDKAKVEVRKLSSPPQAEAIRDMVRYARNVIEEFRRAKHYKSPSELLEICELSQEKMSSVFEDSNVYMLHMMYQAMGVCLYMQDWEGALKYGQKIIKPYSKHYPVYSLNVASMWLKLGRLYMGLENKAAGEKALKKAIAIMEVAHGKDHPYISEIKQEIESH
Histone-lysine N-methyltransferase EZH2 (Mus musculus), sequence (Q61188 whole entry): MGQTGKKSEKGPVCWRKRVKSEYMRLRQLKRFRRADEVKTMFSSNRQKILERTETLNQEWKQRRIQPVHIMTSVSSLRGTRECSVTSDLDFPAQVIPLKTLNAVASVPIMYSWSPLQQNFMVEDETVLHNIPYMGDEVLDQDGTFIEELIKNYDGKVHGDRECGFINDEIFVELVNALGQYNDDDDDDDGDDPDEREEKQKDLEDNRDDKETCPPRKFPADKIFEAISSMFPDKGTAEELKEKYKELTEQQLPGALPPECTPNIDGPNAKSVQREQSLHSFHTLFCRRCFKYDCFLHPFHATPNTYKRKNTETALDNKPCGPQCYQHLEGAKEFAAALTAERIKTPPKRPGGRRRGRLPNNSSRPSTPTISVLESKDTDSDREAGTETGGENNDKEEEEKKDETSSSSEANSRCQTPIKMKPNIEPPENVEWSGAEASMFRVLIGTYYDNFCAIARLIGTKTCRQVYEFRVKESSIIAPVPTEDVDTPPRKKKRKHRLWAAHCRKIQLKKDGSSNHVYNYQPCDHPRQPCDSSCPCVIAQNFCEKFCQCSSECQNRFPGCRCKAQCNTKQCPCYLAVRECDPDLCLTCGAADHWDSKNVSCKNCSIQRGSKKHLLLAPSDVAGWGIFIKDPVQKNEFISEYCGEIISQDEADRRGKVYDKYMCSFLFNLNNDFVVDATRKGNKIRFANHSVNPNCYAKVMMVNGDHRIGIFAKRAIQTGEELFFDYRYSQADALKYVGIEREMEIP
Protein arginine N-methyltransferase 3 (Mus musculus), sequence (Q922H1 whole entry): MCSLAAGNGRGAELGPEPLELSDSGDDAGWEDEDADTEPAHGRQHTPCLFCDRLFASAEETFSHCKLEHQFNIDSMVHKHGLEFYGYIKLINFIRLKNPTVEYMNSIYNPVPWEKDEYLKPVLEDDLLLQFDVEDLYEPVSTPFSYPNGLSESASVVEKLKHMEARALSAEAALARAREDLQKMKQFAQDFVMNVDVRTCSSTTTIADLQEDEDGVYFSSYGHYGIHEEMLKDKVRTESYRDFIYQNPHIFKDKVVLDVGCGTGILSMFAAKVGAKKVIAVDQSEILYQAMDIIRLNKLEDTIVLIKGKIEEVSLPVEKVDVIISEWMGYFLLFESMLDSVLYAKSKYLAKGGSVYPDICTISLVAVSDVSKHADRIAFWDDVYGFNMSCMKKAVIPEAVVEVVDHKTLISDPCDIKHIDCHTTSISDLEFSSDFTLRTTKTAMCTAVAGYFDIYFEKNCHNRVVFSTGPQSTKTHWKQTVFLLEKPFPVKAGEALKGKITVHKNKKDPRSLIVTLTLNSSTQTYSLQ
Histone-lysine N-methyltransferase KMT5B (Mus musculus), sequence (Q3U8K7 whole entry): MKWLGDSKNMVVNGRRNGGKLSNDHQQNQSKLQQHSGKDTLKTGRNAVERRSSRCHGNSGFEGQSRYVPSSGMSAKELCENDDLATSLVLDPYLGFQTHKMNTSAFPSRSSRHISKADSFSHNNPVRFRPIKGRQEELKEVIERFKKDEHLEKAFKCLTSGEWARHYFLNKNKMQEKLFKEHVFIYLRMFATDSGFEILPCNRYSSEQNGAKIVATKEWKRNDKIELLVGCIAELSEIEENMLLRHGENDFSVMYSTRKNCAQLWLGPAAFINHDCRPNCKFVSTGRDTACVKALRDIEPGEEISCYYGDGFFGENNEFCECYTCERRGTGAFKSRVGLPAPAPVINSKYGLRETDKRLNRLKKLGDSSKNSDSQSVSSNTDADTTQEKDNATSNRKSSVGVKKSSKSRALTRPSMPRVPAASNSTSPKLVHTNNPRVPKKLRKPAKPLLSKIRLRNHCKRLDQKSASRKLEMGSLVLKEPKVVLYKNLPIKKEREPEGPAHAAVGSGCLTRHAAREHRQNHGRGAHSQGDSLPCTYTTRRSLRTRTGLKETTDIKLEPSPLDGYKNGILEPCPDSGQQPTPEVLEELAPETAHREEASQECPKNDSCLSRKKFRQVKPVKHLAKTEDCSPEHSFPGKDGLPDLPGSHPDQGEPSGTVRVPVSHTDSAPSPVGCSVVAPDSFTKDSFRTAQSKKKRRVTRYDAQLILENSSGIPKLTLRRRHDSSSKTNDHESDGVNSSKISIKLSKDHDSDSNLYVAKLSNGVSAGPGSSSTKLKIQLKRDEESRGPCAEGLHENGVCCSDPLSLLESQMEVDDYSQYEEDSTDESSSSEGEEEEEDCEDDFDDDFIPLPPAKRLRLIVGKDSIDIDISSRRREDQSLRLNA
Histone-lysine N-methyltransferase, H3 lysine-79 specific (Mus musculus), sequence (F7CVL0 as listed by the source): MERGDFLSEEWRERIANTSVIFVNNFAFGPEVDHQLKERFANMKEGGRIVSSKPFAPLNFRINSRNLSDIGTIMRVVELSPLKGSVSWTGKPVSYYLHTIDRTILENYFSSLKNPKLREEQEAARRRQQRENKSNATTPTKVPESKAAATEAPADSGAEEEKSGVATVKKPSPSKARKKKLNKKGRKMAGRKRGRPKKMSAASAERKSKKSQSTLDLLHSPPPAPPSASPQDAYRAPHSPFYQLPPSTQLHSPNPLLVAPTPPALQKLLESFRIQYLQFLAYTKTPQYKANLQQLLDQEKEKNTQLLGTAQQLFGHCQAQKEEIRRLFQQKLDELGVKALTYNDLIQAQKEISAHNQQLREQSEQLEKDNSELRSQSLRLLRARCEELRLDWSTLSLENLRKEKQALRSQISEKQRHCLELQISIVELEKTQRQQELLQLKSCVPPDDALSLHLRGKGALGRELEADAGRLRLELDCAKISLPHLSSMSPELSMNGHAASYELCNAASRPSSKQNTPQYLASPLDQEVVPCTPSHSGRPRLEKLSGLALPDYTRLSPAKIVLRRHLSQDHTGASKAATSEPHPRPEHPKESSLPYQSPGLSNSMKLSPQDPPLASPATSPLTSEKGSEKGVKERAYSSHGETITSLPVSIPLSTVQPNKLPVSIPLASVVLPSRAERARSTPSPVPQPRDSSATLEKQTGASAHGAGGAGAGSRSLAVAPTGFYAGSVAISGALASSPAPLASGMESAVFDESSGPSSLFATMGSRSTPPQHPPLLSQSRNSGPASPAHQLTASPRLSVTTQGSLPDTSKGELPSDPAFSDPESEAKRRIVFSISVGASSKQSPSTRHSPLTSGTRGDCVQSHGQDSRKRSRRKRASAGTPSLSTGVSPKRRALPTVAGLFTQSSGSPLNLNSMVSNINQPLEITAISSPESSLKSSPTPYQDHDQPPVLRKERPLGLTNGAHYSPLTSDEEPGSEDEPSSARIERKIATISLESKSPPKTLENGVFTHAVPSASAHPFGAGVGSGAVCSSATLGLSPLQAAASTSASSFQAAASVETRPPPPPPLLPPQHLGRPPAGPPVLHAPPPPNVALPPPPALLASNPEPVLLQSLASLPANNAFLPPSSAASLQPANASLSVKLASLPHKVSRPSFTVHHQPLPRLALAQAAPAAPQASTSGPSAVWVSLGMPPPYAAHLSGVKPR

SMILES	viability at 48 h [1] [%]	IC50 at 48 h [2] [µM]	also measured
CN1CCN(c2ccc(-c3cccc(CN4CCOCC4)c3)cc2NC(=O)c2c[nH]c(=O)cc2C(F)(F)F)CC1	7.57		Activity (FLC clone 745): Toxic
COc1cc2c(NC3CCN(C(C)C)CC3)nc(C3CCCCC3)nc2cc1OCCCN1CCCC1	7.56	0.44	Activity (FLC clone 745): Toxic; inhibition (INH) [3]: <1%; inhibition (INH) [4]: <1%
Cc1cn(CCN2CCN(c3ccccc3-c3cc(C#N)cc(C(=O)NCCCN4CCCC4)c3)CC2)c2ccccc12	16.6	0.68	inhibition [5]: 1.3%; inhibition [6]: 9%
Clc1cc2c(NC3CCCC3)nnc(-c3ccncc3)c2cc1Cl	27.2	20	inhibition [7]: < 1%; inhibition [8]: 19%
O=C([C@@H](Cc1cccc(C(F)(F)F)c1)NS(=O)(=O)c1cc(F)c2c(c1)CCNC2)N1CCCC1	18.7	20	
O=C(NCC(=O)N1CCCC1)Nc1ccc2cnccc2c1	31.6	11	inhibition [9]: 18.9%; inhibition [10]: 47.7%
CCc1cc(C)[nH]c(=O)c1CNC(=O)c1cc(-c2ccc(N3CCN(C(C)C)CC3)nc2)cc2c1cnn2C(C)C	6.96	3.2	inhibition [11]: < 1%; inhibition [12]: < 1%
CCCc1cc(C)[nH]c(=O)c1CNC(=O)c1cc(-c2ccnc(N3CCN(C)CC3)c2)cc2c1cnn2C(C)C	20.6	2.2	inhibition [11]: < 1%; inhibition [12]: < 1%
CCN(C(=O)CO)[C@H]1CN(/C(=N\C#N)Nc2cccc(OC(F)F)c2)N=C1c1ccc(Cl)c(Cl)c1	22.8	4.7	inhibition [5]: 12.7%; inhibition [6]: 22.6%
CC(C)N(CCCNC(=O)Nc1ccc(C(C)(C)C)cc1)C[C@H]1O[C@@H](n2cc(Br)c3c(N)ncnc32)[C@H](O)[C@@H]1O	23.9	2.3	inhibition [13]: 4.3%; inhibition [14]: 6.64%
COc1cc2c(NC3CCN(C(C)C)CC3)nc(N3CCC(F)(F)CC3)nc2cc1OCCCN1CCCC1	4.2	1.6	Activity (FLC clone 745): Toxic; inhibition (INH) [3]: <1%; inhibition (INH) [4]: <1%
